Measurements gathered from unrelated publications.
Compare with care: the assays were run in different laboratories.

Structure (SMILES)	cell line	test	test system	setting	endpoint	result
CC[C@@]1(O)C(=O)OCc2c1cc1n(c2=O)Cc2cc3ccccc3nc2-1	MDCK		Caco-2	0.5 µM, 105 min, pH 7.4	Papp A→B	27 ×10⁻⁶ cm/s
Nc1nc(O)c2ncn(COC(CO)CO)c2n1	CRFK	cell growth or viability, MTS			CC50	> 100 µM
O=C(CCCN1CCC(O)(c2ccc(Cl)cc2)CC1)c1ccc(Br)cc1	K562	cell growth or viability			IC50	41.2 µM
CCC(CC)O[C@@H]1C=C(C(=O)O)C[C@H](N)[C@H]1NC(C)=O	MDCK	cell growth or viability, MTT		72 h	CC50	> 200 µM
CC(C)[C@H](N)C(=O)N1CCC[C@H]1B(O)O	K562	cell growth or viability, ATP luminescence		60 µM, 5 days	viability	98%
N#Cc1ccc(NC(=S)NN)cc1	CRFK	cell growth or viability, MTS			CC50	84.6 µg/mL
CC(N)C12CC3CC(CC(C3)C1)C2 (stereo not drawn)	MDCK	cell growth or viability, MTT		72 h	CC50	62 µM
CC(C)(C)NC(=O)N[C@H](C(=O)N1C[C@H]2[C@@H]([C@H]1C(=O)NC(CC1CCC1)C(=O)C(N)=O)C2(C)C)C(C)(C)C (stereo partly drawn)	MDCK	cell growth or viability, neutral red		48 h	CC50	> 100 µM
COc1ccc(C=NNC(=S)Nc2ccc(C#N)cc2)cc1	CRFK	cell growth or viability, MTS			CC50	> 100 µg/mL
